Tests used:
[1] = system: liver, adipose, muscle and kidney tissue; experiment: Proliferation; assay type: in vivo, mouse; conditions: 3-week treatment, 0.25 mg/kg/BW i.p.
How it was run: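 Male NSG mice (8–10 weeks old) carried human islet kidney-capsule grafts. From 1 week post-graft they received test compound i.p. at 0.25 mg/kg in 50% DMSO or vehicle, twice weekly for 3 weeks. BrdU was then given at 100 mg/kg i.p. for 3 days, and mice were killed 6 h after the last dose. BrdU+ nuclei were counted in liver and muscle (≥3,000 cells) and in visceral/subcutaneous adipose (1,000–2,000 cells).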

[2] = system: endogenous NSG pancreatic islets β-cells; experiment: β-cell proliferation in endogenous pancreatic islets of NSG mice; assay type: in vivo, mouse; conditions: 0.25 mg/kg/BW i.p. twice a week for 3 weeks, vs nontreated or sham-operated mice
How it was run: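 Pancreata came from human islet-grafted NSG mice dosed i.p. with test compound (0.25 mg/kg, 50% DMSO) or vehicle twice weekly for 3 weeks. Mice then received BrdU 100 mg/kg i.p. for 3 days and were killed 6 h after the final injection. Sections were stained for insulin, BrdU and DAPI, and BrdU+ β-cells were quantified; n = 4; mean ± SEM; unpaired t test.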

[3] = system: human β-cells; experiment: EdU incorporation proliferation assay in dissociated human islet cells; assay type: cell-based
How it was run: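 Human islets dissociated in Accutase (5,000 IEQ/mL, 37°C, 20 min), resuspended in CMRL complete medium and seeded at ~30,000 (96-well) or ~15,000 (384-well) cells per well. EdU was present throughout the 6-day treatment, including FK506 cotreatment. Cells were fixed (3% PFA), permeabilised (0.2% Triton X-100) and stained for C-peptide and DAPI. EdU+ β-cells were scored by automated imaging and manually; 4 wells, 9 fields each; mean ± SD; two-tailed t test vs DMSO.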

[4] = molecular target: CLK3 (Homo sapiens, UniProt P49761); experiment: Human kinome profiling, CLK3; assay type: biochemical
How it was run: (§1)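 Human kinases profiled by commercial providers under their standard protocols; ATP within 15 μmol/L of the apparent KM for each enzyme.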

[5] = system: α-cells of endogenous mouse pancreas; experiment: α-cell proliferation in endogenous mouse pancreas; assay type: in vivo; conditions: 0.25 mg/kg/BW i.p. twice a week for 3 weeks
[6] = system: p27KIP phosphorylation (S10); experiment: Western blot of p27KIP phosphorylation; assay type: cell-based, rat; conditions: INS-1E cells, 24 or 48 h, 10 μmol/L harmine or 0.5 μmol/L 5-IT
How it was run: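 Cells were treated after overnight attachment and lysed in RIPA buffer. Western blots were probed for p27KIP S10 phosphorylation, with actin as loading control.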

[7] = molecular target: CLK4 (Homo sapiens, UniProt Q9HAZ1); experiment: Human kinome profiling, CLK4; assay type: biochemical
How it was run: as §1

[8] = molecular target: T1, DYRK3 (Homo sapiens, UniProt O43781); experiment: Human kinome profiling, DYRK3; assay type: biochemical
T1 sequence (O43781 1-588): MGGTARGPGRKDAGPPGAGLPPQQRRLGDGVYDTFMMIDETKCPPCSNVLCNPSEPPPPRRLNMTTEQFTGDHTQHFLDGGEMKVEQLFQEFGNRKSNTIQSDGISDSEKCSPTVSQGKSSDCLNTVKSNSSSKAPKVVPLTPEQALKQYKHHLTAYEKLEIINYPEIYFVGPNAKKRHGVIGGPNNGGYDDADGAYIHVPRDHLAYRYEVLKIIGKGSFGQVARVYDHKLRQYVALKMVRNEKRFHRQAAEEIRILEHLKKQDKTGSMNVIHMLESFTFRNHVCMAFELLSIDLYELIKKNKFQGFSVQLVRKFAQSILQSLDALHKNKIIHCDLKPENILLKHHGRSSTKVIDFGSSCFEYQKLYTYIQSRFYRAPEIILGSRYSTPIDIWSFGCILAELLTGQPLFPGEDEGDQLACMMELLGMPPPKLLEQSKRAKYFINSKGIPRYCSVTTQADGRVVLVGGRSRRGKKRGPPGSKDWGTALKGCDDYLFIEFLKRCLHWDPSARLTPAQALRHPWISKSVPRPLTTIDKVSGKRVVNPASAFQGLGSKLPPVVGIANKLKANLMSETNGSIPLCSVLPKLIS
How it was run: as §1

[9] = molecular target: DYRK1A (Homo sapiens, UniProt Q13627); experiment: Human kinome profiling, DYRK1A; assay type: biochemical; conditions: 100 nmol/L
[10] = molecular target: T2, DYRK2 (Homo sapiens, UniProt Q92630); experiment: Human kinome profiling, DYRK2; assay type: biochemical
T2 sequence (Q92630 1-601): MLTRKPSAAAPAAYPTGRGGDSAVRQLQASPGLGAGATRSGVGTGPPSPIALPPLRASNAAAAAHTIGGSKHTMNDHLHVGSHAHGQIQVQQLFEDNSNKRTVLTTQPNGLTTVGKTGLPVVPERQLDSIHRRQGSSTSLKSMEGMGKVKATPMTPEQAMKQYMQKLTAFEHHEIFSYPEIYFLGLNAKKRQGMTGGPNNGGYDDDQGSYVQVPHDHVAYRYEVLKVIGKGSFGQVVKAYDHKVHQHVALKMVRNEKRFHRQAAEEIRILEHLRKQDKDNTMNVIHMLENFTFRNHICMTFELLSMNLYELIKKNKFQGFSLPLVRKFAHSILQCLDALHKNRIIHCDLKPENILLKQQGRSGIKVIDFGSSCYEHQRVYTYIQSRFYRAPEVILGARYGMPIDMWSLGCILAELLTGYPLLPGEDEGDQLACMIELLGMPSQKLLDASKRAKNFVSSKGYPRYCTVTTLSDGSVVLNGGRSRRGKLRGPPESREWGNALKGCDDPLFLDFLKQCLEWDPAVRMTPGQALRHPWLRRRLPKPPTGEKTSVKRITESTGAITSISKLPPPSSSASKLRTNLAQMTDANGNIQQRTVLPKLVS
How it was run: as §1

[11] = molecular target: CLK2 (Homo sapiens, UniProt P49760); experiment: Human kinome profiling, CLK2; assay type: biochemical
How it was run: as §1

Sequence of CLK2 (P49760 whole entry): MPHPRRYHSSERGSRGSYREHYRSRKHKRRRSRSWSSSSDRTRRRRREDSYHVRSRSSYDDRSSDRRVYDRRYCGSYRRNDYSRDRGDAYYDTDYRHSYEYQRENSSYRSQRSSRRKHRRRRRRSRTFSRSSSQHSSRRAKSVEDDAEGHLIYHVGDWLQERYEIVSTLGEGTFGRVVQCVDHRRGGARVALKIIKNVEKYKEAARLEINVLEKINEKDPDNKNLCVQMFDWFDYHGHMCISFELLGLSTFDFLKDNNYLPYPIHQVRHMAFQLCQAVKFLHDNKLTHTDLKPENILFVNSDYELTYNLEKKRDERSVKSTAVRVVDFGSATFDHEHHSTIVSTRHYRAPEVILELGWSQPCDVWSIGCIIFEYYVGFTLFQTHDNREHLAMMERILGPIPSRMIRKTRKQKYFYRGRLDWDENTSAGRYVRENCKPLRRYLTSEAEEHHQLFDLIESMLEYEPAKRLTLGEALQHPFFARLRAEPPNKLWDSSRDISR
Sequence of CLK4 (Q9HAZ1 whole entry): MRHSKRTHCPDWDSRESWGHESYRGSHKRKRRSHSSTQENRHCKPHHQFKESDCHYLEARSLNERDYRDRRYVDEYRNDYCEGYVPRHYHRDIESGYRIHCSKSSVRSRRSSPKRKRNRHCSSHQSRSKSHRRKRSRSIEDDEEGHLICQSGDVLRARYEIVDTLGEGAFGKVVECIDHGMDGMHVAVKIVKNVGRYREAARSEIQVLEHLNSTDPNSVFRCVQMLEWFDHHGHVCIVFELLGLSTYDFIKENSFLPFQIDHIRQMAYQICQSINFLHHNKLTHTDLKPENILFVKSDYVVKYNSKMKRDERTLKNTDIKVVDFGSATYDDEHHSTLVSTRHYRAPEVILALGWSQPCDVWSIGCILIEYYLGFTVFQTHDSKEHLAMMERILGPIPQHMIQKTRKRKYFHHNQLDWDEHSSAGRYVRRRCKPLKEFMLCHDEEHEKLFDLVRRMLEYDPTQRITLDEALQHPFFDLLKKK
Sequence of CLK3 (P49761 whole entry): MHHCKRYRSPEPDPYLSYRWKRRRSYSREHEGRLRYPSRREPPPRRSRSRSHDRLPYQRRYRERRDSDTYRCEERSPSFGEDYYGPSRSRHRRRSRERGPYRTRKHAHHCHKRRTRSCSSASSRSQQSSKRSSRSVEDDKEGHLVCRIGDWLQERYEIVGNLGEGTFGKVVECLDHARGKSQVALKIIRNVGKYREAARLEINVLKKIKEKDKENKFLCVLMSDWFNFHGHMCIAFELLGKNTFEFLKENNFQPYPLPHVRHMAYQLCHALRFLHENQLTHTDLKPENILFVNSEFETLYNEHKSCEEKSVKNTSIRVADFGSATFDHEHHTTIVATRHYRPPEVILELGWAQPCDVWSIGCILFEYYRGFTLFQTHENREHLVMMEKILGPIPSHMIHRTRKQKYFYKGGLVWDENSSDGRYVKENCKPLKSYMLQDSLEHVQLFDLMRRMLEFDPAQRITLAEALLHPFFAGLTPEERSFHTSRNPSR

Nc1ncnc2c1c(I)cn2[C@@H]1O[C@H](CO)[C@@H](O)[C@H]1O [5-IT, 5-iodotubercidin]
proliferation in liver, adipose, muscle and kidney tissue, treated vs control [1]: no significant differences | increase in BrdU+ β-cells in endogenous NSG pancreatic islets [2]: ~2.5 fold | increase in β-cell proliferation in pair-matched islets ([3]; 6-day treatment, islets pair-matched to the WS-3 test): 20 fold | concentration of maximal effect on β-cell proliferation ([3]; 6 days of treatment): 1 µmol/L | increase in β-cell proliferation (EdU incorporation) ([3]; 6 days of treatment, dissociated human islet cells, maximal effect): 10- to 12 fold | remaining activity CLK3 ([4]; 100 nmol/L): < 10% | IC50 ([4]; read-out: IC50 CLK3, ATP within 15 μmol/L of apparent KM): 195 nM | α-cell proliferation in endogenous mouse pancreas, treated vs nontreated [5]: no significant alterations | p27KIP phosphorylation [6]: decrease | remaining activity CLK4 ([7]; 100 nmol/L): < 10% | IC50 ([7]; read-out: IC50 CLK4, ATP within 15 μmol/L of apparent KM): 14 nM | remaining activity DYRK3 ([8]; 100 nmol/L): < 10% | IC50 ([8]; read-out: IC50 DYRK3, ATP within 15 μmol/L of apparent KM): 3 nM | remaining activity DYRK1A [9]: < 10% | remaining activity DYRK2 ([10]; 100 nmol/L): < 10% | IC50 ([10]; read-out: IC50 DYRK2, ATP within 15 μmol/L of apparent KM): 6 nM | remaining activity CLK2 ([11]; 100 nmol/L): < 10% | IC50 ([11]; read-out: IC50 CLK2, ATP within 15 μmol/L of apparent KM): 10 nM

Reference: article PMC4878416 (Diabetes, 2016)
